Experimental data as given in ChEMBL document CHEMBL4138223, “Structure-activity relationships for inhibitors of Pseudomonas aeruginosa exoenzyme S ADP-ribosyltransferase activity” (Eur J Med Chem, 2018).

Target: T1, Exoenzyme S (Pseudomonas aeruginosa) (UniProt Q93SQ1)
T1 sequence (whole entry): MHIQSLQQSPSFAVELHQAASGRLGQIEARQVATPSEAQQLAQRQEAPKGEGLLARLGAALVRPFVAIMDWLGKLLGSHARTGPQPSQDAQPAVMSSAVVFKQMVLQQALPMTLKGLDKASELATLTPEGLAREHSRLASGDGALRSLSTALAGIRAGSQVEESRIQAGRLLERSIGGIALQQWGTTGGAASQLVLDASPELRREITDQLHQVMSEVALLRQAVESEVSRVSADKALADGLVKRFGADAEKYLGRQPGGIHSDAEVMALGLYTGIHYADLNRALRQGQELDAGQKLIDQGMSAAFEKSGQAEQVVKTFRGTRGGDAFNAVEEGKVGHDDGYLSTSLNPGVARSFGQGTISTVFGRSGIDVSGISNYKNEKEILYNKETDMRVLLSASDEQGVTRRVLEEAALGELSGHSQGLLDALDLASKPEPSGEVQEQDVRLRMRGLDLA
Assay: Inhibition of recombinant Pseudomonas aeruginosa PAK His6-tagged ExoS ADPRT domain expressed in Escherichia coli at 100 uM using human GST-fused vH-Ras as substrate measured over 30 mins in presence of 14.3.3beta and epsilonNAD+ by fluorescence assay relative to control
Conditions: not given

Compound	inhibition [%]
O=C(O)/C=C/c1nc2ccccc2c(=O)[nH]1	< 50
O=C(O)CCc1nc2ccc3c(c2c(=O)[nH]1)CCCC3	45
O=C(O)CCCCc1nc2ccccc2c(=O)[nH]1	69
O=C(O)CCCc1nc2ccc3c(c2c(=O)[nH]1)CCC3	60
O=C(O)CCCc1nc2ccc3c(c2c(=O)[nH]1)CCCC3	30
O=C(O)CCc1nc2sc3c(c2c(=O)[nH]1)CCOC3	< 60
O=C(O)c1ccccc1Cc1nc2sc3c(c2c(=O)[nH]1)CCC3	50
O=C(O)CCc1nc2sc3c(c2c(=O)[nH]1)CCCCC3	< 50
COc1ccc2c(=O)[nH]c(CCCC(=O)O)nc2c1	20
O=C(O)CCCc1nc2cc3c(cc2c(=O)[nH]1)CCC3	50
COC(=O)CCc1nc(OC)c2c3c(sc2n1)CCC3	25
O=C(O)CCCc1nc2cc3c(cc2c(=O)[nH]1)CCCC3	22
O=C(O)CCc1nc2cc3c(cc2c(=O)[nH]1)CCCC3	27
COC(=O)CCc1nc(N)c2c3c(sc2n1)CCC3	12
O=C(O)CCCc1nc2ccc([N+](=O)[O-])cc2c(=O)[nH]1	30

Target: T2, Exoenzyme S (Pseudomonas aeruginosa, UniProt Q93SQ1)
T2 sequence (Q93SQ1 whole entry): T1 sequence (whole entry)
Assay: Inhibition of recombinant Pseudomonas aeruginosa PAK His6-tagged ExoS ADPRT domain expressed in Escherichia coli using human GST-fused vH-Ras as substrate measured over 30 mins in presence of 14.3.3beta and epsilonNAD+ by fluorescence assay
Conditions: read-out: IC50
Procedure, shortened: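 Recombinant ExoS ADPRT domain with 14-3-3 cofactor, Ras substrate and εNAD+. Read transfer of fluorescent εADP-ribose to Ras. Compounds tested at 8–10 concentrations in triplicate in three independent runs. IC50 by dose-response curve fitting.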

Compound	IC50 [µM]
O=C1NC(C2CC2C(=O)O)Nc2sc3c(c21)CCC3 (racemic)	138
O=C(O)CCc1nc2scc(-c3ccccc3)c2c(=O)[nH]1	56
O=C(O)[C@H]1CCC[C@H]1c1nc2sc3c(c2c(=O)[nH]1)CCC3	65
O=C(O)CCCCc1nc2sc3c(c2c(=O)[nH]1)CCC3	53
O=C(O)CCCc1nc2cc(F)c(F)cc2c(=O)[nH]1	15
O=C(O)[C@H](O)Cc1nc2sc3c(c2c(=O)[nH]1)CCC3	191
O=C(O)c1ccc(-c2nc3ccccc3c(=O)[nH]2)cc1	30
O=C(O)CCc1nc2sc3c(c2c(=O)[nH]1)CCCC3	55
O=C(O)CCc1nc2ccc3c(c2c(=O)[nH]1)CCC3	54
O=c1[nH]c([C@@H]2C[C@H]2c2nn[nH]n2)nc2sc3c(c12)CCC3 (relative stereo)	233
O=C(O)C1CC1c1nc2sc3c(c2c(=O)[nH]1)CCC3 (stereo in doubt; form 1)	6.9
O=C(O)C1CC1c1nc2sc3c(c2c(=O)[nH]1)CCC3 (stereo in doubt; form 2)	39
O=C(O)CCc1ncc(C2=CCCC2)c(=O)[nH]1	200
O=C(O)/C=C\c1nc2sc3c(c2c(=O)[nH]1)CCC3	15
O=C(O)CCC(=O)Nc1sc2c(c1C(=O)O)CCCC2	> 200
O=C(O)[C@@H](O)Cc1nc2sc3c(c2c(=O)[nH]1)CCC3	55

Compound	IC50 [µM]
O=C(O)CCCc1nc2cccc(F)c2c(=O)[nH]1	25
O=C(O)[C@H]1C[C@@H]1c1nc2sc3c(c2c(=O)[nH]1)CCC3 (racemic)	10
O=C(O)CCc1nc2sc3c(c2c(=O)[nH]1)CCC3	19 to 20
Nc1nc(CCC(=O)O)nc2sc3c(c12)CCC3	> 200
O=C(O)c1ccc(-c2nc3ccccc3c(=O)[nH]2)o1	32
CS(=O)(=O)NC(=O)CCc1nc2sc3c(c2c(=O)[nH]1)CCCC3	100
O=C(O)/C=C/c1nc2sc3c(c2c(=O)[nH]1)CCC3	70
O=C(O)COCc1nc2sc3c(c2c(=O)[nH]1)CCC3	72
O=C(O)[C@H]1C[C@H]1c1nc2sc3c(c2c(=O)[nH]1)CCC3 (racemic)	190
O=C(O)CCCc1nc2ccccc2c(=O)[nH]1	25 to 30
O=C(O)CCc1nc2cc3c(cc2c(=O)[nH]1)CCC3	98
O=c1[nH]c(CCCO)nc2sc3c(c12)CCC3	52
O=C(O)c1ccccc1-c1nc2sc3c(c2c(=O)[nH]1)CCC3	97
O=C(O)CCC(=O)Nc1sc2c(c1C(=O)O)CCOC2	> 200
COC(=O)CCc1nc2sc3c(c2c(=O)[nH]1)CCC3	116

Same assay, conditions: read-out: pIC50 (converted)

Compound	IC50 [µM]
O=C(O)[C@H]1C[C@@H]1c1nc2sc3c(c2c(=O)[nH]1)CCC3 (racemic)	11.2
O=C(O)CCc1nc2sc3c(c2c(=O)[nH]1)CCC3	27.5

Target: T2, Exoenzyme S
Assay: Inhibition of Pseudomonas aeruginosa PAK secreted full length ExoS using human GST-fused vH-Ras as substrate preincubated for 10 mins followed by epsilonNAD+ addition measured at 30 mins in presence of 14.3.3beta and epsilonNAD+ by real-time fluorescent assay
Conditions: read-out: IC50
Procedure, shortened: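 Induce ExoS secretion by growing P. aeruginosa PAK overnight at 37 °C in shaken LB. Dilute to OD600 0.001 in LB with 5 mM EGTA and 20 mM MgCl2, then shake 4 h at 37 °C. Add the culture to 500 nM 14-3-3b, vH-Ras and compound in triplicate (13 concentrations, 1% DMSO). Start with εNAD+. Use PAKΔexoS as negative control. Read fluorescence kinetically at 302/410; IC50 from linear-phase velocity (% control), two independent runs.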

Compound	IC50 [µM]
O=C(O)C1CC1c1nc2sc3c(c2c(=O)[nH]1)CCC3 (stereo in doubt; form 1)	1.32
O=C(O)C1CC1c1nc2sc3c(c2c(=O)[nH]1)CCC3 (stereo in doubt; form 2)	8.31
O=C(O)/C=C\c1nc2sc3c(c2c(=O)[nH]1)CCC3	3.51
O=C(O)CCCc1nc2cccc(F)c2c(=O)[nH]1	7.67
O=C(O)[C@H]1C[C@@H]1c1nc2sc3c(c2c(=O)[nH]1)CCC3 (racemic)	2.36
O=C(O)CCc1nc2sc3c(c2c(=O)[nH]1)CCC3	6.93

Same assay, conditions: read-out: pIC50 (converted)

Compound	IC50 [µM]
O=C(O)[C@H]1C[C@@H]1c1nc2sc3c(c2c(=O)[nH]1)CCC3 (racemic)	2.4
